The test system of this data set is MS2 coat protein. In words: apparent Kd, MS2 coat protein; higher = weaker binding; RNA-MaP array; FMN 200 µM where present. The method in brief: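 Stalled E. coli RNA polymerase transcribed the designs on Illumina sequencing-chip clusters. SNAP-549-labelled MS2 coat protein was titrated from 0.7 or 1.5 nM, doubling to 3 µM, without and then with constant ligand, in 100 mM Tris-HCl pH 7.5, 80 mM KCl, 4 mM MgCl2, BSA, DTT, yeast tRNA and Tween-20. Per-cluster binding curves were fitted to green signal normalised to red-channel RNA signal and control-cluster median Fmax. The apparent Kd is the median of the filtered fits.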

The mark [1] stands for this setting: designed as: OFF switch for flavin mononucleotide, no ligand.
[2] abbreviates: ligand present: flavin mononucleotide, designed as: OFF switch for flavin mononucleotide.
The mark [3] stands for this setting: designed as: ON switch for flavin mononucleotide, no ligand.
Setting [4] is: ligand present: flavin mononucleotide, designed as: ON switch for flavin mononucleotide.

Take “UUUAAGUCAGGAUAUCGUUAAUUUAAUUAUUUAUUUUAGUUCGAGAAGGGACAUGAGGAUCACCCAUGUAAUUU”: the apparent Kd (as a rule, the concentration giving half-maximal binding under the conditions of the assay) under setting [1] turned out to be 40.5 nM and the “apparent Kd” value under setting [2] is 63.1 nM.

Regarding “AAAAAGGCAGGAUAUACGAGUCAAAGAAAAGACAAAAGGAGACAUGAGGAUCACCCAUGUAGAAGGGCCAAAAA”, the “apparent Kd” value was 26.7 nM under setting [1] and 87.7 nM under setting [2].

Consider “GUCAGCAAAUAAGGAUAUACAACACUGCUUCGGCAGUGUAUUAAGAUCACAUGAGGAUCACCCAUGUAGAAGGUAUAAGCUGAU”, for which the “apparent Kd” value was determined as 6.98 nM under setting [1] and 24.5 nM under setting [2].

On to “AACUAACAUGAGGAUCACCCAUGUUGCAGCGGUUGAGGAUAUGUGGGUGAAAAUAGCAUGGCAGAAGGCGAGUGUA”, for which the “apparent Kd” value by setting is: under setting [3], 120 nM; under setting [4], 238 nM.

On to “GGAUAGGACAGAGGAUAUACGUGCUAGAUAUACUAGCAAAAUUUCCUCACAUGAGGAUCACCCAUGUAGAAGGCUGUCCUAUCG”, for which the “apparent Kd” value runs as follows: under setting [1], 15.6 nM; under setting [2], 399 nM.

For the sequence “GUAGCAUACCGAGGAUAUUCAGGGCUUAUAUAAACAUGAGGAUCACCCAUGUGGCGAAAGCCUAGGGAGAAGGCGGAAUGCUAC”, the “apparent Kd” value is 14.9 nM under setting [3] and 13.1 nM under setting [4].

Turning to “GGUUGGCGAGGAUAUACAUGAGGAUCACCCAUGUGGUCCUGCGGUGGAAUCGCCCUUUGUAGAAGGCGCGGGUC”, the “apparent Kd” value was 49.5 nM under setting [1] and 44.7 nM under setting [2].

For the sequence “AAAAAAAAAAGUGAGGAUAUGGGAAAAUUAACAUGAGGAUCACCCAUGUGAUAAAAAAAAAAAAACCAGAAGGUACAAAAAAAAAA”, the “apparent Kd” value was determined as 69.5 nM under setting [3] and 26.4 nM under setting [4].

With “AGAUGACAAAGUCAUCUCGCUUUGACAUGAGGAUCACCCAUGUAGGAUAUAUUAAUCAAAGAUUAAUAGAAGGACAUGUUUCUG”, the “apparent Kd” value is, setting by setting: under setting [1], 87.1 nM; under setting [2], 172 nM.

For “AGAUAUGAUGCAGGAUAUCUAUCUUGAAUGAGGAGAGAAGGGCAAGUAGAUAGAUAAGCCUCAUGACAUGAGGAUCACCCAUGU”, the “apparent Kd” value is, setting by setting: under setting [1], 14.8 nM; under setting [2], 15.2 nM.

For “UUAUGCUUUGAGAAGGUACAAACUACAUAUUGCGCACAUGAGGAUCACCCAUGUUGGUGAAUAAGUAAGGAUAUUAGACUGUGC”, the “apparent Kd” value is 133 nM under setting [1] and 102 nM under setting [2].

“UUUUAUUAGUAAGGAUAUACUAGCGAUUAGCUUGUAGAAGGUACAGUCUUAUGUAUAGCAUGUUAACAUGAGGAUCACCCAUGU”: the “apparent Kd” value is, setting by setting: under setting [3], 20.9 nM; under setting [4], 14 nM.

For “UUGUUCUGAGGAUAUACAUGAGGAUCACCCAUGUGUUUCUGCUUGGUGUCUUGCGUUUGUAGAAGGCUGUUCUC”, the “apparent Kd” value by setting is: under setting [1], 26.5 nM; under setting [2], 28 nM.

On to “GGAAACUACGAGAAGGACAUGUGGUCCUUCAGUUACAUGAGGAUCACCCAUGUAGGAUAUCGUAGUUUCAGGAUCGUGAGAUCG”, for which the “apparent Kd” value reads like this: under setting [1], 35.6 nM; under setting [2], 9.39 nM.

On to “GGAGACCUCACAGGAUAUGCUGGACUUUGUCCAGCAGAAGGGUGGACAUGAGGAUCACCCAUGUGGUCUUCCAAAAUAUUUAAU”, for which the “apparent Kd” value reads like this: under setting [3], 728 nM; under setting [4], 139 nM.

“AGGCUCACAGGAUAUCUCCACGGUAACAUGAGGAUCACCCAUGUCUCAUUUUCUCGUGCAAGAGAAGGGUGAGCGG”: the “apparent Kd” value came out at 435 nM under setting [1] and 455 nM under setting [2].

Regarding “AUGACAGGCAGAGCGCAACGGCGUACAUGAGGAUCACCCAUGUAGGAUAUGCUACACAAAGUGUAGCAGAAGGACAUGCGACGC”, the “apparent Kd” value under setting [1] was determined as 23.4 nM and the “apparent Kd” value under setting [2] is 42.2 nM.

With “UUAAAUCGAAACAUGAGGAUCACCCAUGUGUUGUGAUUAAUAUAGGAUAUGUGUAUACUUUUAUGACAGAAGGAUGAUAAUACU”, the “apparent Kd” value is, setting by setting: under setting [3], 12.3 nM; under setting [4], 10.7 nM.

As for “UCAUUGGUAGUGAGGAUAUCGGUGUGAUGGAAUGACGAGAAGGCACAUGAGGAUCACCCAUGUAAGAUUGGGCU”, the “apparent Kd” value under setting [1] turned out to be 314 nM and the “apparent Kd” value under setting [2] is 436 nM.

Regarding “GUGUACAGAGGAUAUACAGGAGCAUGGAAACAUGCAACUUCACAUGAGGAUCACCCAUGUAGAAGGCUGUACAC”, the “apparent Kd” value by setting is: under setting [1], 16 nM; under setting [2], 47.9 nM.

Consider “AUUUUGCUCGCAGGAUAUCAGGAAAUGUUGAUCUUCUGUAUCUCCUACAUGAGGAUCACCCAUGUUGAGAAGGGCGAUGGCAAU”, for which the “apparent Kd” value by setting is: under setting [1], 106 nM; under setting [2], 358 nM.

For the sequence “GUCAAAACCAUACUGGUCGACGGUCAGGAUAUACAUGAGGAUCACCCAUGUGCUAUUGAUACUAUGUAGAAGGGACCCACCGCA”, the “apparent Kd” value was found to be 16.2 nM under setting [1] and 30 nM under setting [2].

As to “UCAUUUCAGUAAGGAUAUUAAAUCAUGACGAUACAUGAGGAUCACCCAUGUUAAGAAGGUACUAAUACAAAUAAUGCAUUGUUC”, the “apparent Kd” value reads like this: under setting [1], 12.8 nM; under setting [2], 11.1 nM.

Consider “UAAACACCCUCAUGUACCUGAGGACAUGAGGAUCACCCAUGUAAGGAUAUAGCCAUUAAAUCUAACUAGAAGGUAUAGGAAAUC”, for which the “apparent Kd” value is 865 nM under setting [1] and 529 nM under setting [2].

Values taken from the EternaBench riboswitch data.
